ChEMBL document CHEMBL1121664, “(Acylaryloxy)acetic acid diuretics. 4. Indeno[5,4-b]furan-2-carboxylic acids” (1981)

How the values were obtained:
[1] = tested on: Rattus norvegicus; assay: Compound was tested for the oral natriuretic activity in female rats at the dose 27 mg/kg; mequiv of Na+ x 100 / cage; assay type: functional
Procedure, shortened: (§1)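 Female Charles River rats (150–170 g) were kept overnight on a sugar diet with water ad libitum. Compound was dosed po in a final vehicle of 4% DMF in water with Tween 80, alongside concurrent vehicle placebo. Rats were housed three per metabolism cage and urine was collected over 0–5 h. Na+ is reported as mequiv ×100 per cage, as the geometric mean of three cages per dose.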

[2] = tested on: Pan troglodytes; assay: Compound was tested for the oral natriuretic activity in chimpanzee at the dose 5 mg/kg expressed as excretion rate in microequiv of Na+/min; assay type: functional
Procedure, shortened: (§2)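 GFR measured by iv pyrogen-free inulin. Inulin and urate clearances and Na+, K+, Cl- excretion rates measured by Auto Analyzer. Control values averaged over three 20-min periods. Compound given orally as aqueous solution via nasal catheter. Response is the mean of eight 15–20 min periods minus control, from single experiments.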

[3] = tested on: Rattus norvegicus; assay: Compound was tested for the oral natriuretic activity in female rats at the dose 9 mg/kg; mequiv of Na+ x 100 / cage; assay type: functional; procedure, shortened: as §1
[4] = tested on: Rattus norvegicus; assay: Compound was tested for the oral natriuretic activity in female rats at the dose 81 mg/kg; mequiv of Na+ x 100 / cage; assay type: functional; procedure, shortened: as §1
[5] = tested on: Rattus norvegicus; assay: Compound was tested for the oral natriuretic activity in female rats at the dose 3 mg/kg; mequiv of Na+ x 100 / cage; assay type: functional; procedure, shortened: as §1
[6] = Compound was tested for the ratio of clearance of urate to clearance of inulin levels at 5 mg/kg in Chimpanzee; assay type: functional; procedure, shortened: as §2
[7] = tested on: Pan troglodytes; assay: Compound was tested for the oral diuretic activity in chimpanzee at the dose 5 mg/kg expressed as excretion rate in microequiv of Cl-/min; assay type: functional, Urine; procedure, shortened: as §2
[8] = tested on: Pan troglodytes; assay: Compound was tested for the oral diuretic activity in chimpanzee at the dose 5 mg/kg expressed as excretion rate in microequiv of K+/min; assay type: functional, Urine; procedure, shortened: as §2
[9] = tested on: Pan troglodytes; assay: Compound was tested for the oral diuretic activity in chimpanzee at the dose 0.1 mg/kg expressed as excretion rate in microequiv of Cl-/min; assay type: functional, Urine; procedure, shortened: as §2
[10] = tested on: Pan troglodytes; assay: Compound was tested for the oral diuretic activity in chimpanzee at the dose 0.1 mg/kg expressed as excretion rate in microequiv of K+/min; assay type: functional, Urine; procedure, shortened: as §2
[11] = tested on: Pan troglodytes; assay: Compound was tested for the oral natriuretic activity in chimpanzee at the dose 0.1 mg/kg expressed as excretion rate in microequiv of Na+/min; assay type: functional; procedure, shortened: as §2
[12] = tested on: Pan troglodytes; assay: Compound was tested for the oral natriuretic activity in chimpanzee at 5 mg/kg by observing the excretion rates of sodium; µequiv of Na+/min

| SMILES | Excretion rate [1] | Excretion rate [2] | Excretion rate [3] | Excretion rate [4] | Excretion rate [5] | Ratio [6] | Excretion rate [7] | Excretion rate [8] | also measured |
| --- | --- | --- | --- | --- | --- | --- | --- | --- | --- |
| CCC1C(=O)c2c(Cl)c(Cl)c3c(c2C1c1ccccc1)CC(C(=O)O)O3 (centres undefined) | 82 | 820 | 109 | 87 | 94 | 0.16 | – | – | – |
| O=C(O)[C@H]1Cc2c3c(c(Cl)c(Cl)c2O1)C(=O)C1(CCCC1)C3 (stereo in doubt; 4d) | 349 | – | – | 432 | – | – | 1990 | 274 | Excretion rate ([2]; 5 mg/kg): 1500; Excretion rate ([3]; 9 mg/kg): 323; Excretion rate ([5]; 3 mg/kg): 224; Ratio ([6]; 5 mg/kg): 0 |
| CC1(C2CCCC2)Cc2cc(OCC(=O)O)c(Cl)c(Cl)c2C1=O (centres undefined) | – | 425 | – | – | – | 0.2 | 367 | 64 | – |
| CCCC1Cc2c(c(C)c(C)c3oc(C(=O)O)cc23)C1=O (centres undefined) | 32 | 0 | 16 | 28 | 15 | 0.01 | – | – | – |
| CC1(C2CCCC2)Cc2c3c(c(Cl)c(Cl)c2C1=O)O[C@@H](C(=O)O)C3 (some centres undefined) | 279 | 437 | 223 | 340 | 127 | -0.04 | 614 | 63 | – |
| CCCN(CCC)S(=O)(=O)c1ccc(C(=O)O)cc1 [PROBENECID] | – | – | – | – | – | 0.05 | – | – | – |
| CCCC1Cc2c3c(c(C)c(C)c2C1=O)OC(C(=O)O)C3 (centres undefined) | – | 252 | – | – | – | 0.01 | – | – | – |
| CC1(c2ccccc2)Cc2c3c(c(Cl)c(Cl)c2C1=O)O[C@H](C(=O)O)C3 (some centres undefined) | 281 | – | 267 | 388 | 189 | 0.09 | – | – | Excretion rate [9]: 1532; Excretion rate [10]: 88; Excretion rate [11]: 1305 |
| NS(=O)(=O)c1cc2c(cc1Cl)NCNS2(=O)=O [HYDROCHLOROTHIAZIDE] | – | 144 | 112 | – | – | – | 198 | 73 | – |
| O=C(O)COc1cc2c(c(Cl)c1Cl)C(=O)C1(CCCC1)C2 | – | 321 | – | – | – | 0.14 | 399 | 42 | – |
| NS(=O)(=O)c1cc(C(=O)O)c(NCc2ccco2)cc1Cl [FUROSEMIDE] | 125 | – | 7 | 244 | – | -0.02 | – | – | Excretion rate [12]: 1040 µequiv/min |
| CC1(c2ccccc2)Cc2cc(OCC(=O)O)c(Cl)c(Cl)c2C1=O (centres undefined) [INDACRINONE] | 129 | 409 | 97 | 189 | 86 | 0.38 | 539 | 108 | – |
